This note sets out measurements from ChEMBL document CHEMBL4619772 (J Med Chem, 2020).

Data set [1] in a line: Inhibition of pseudotyped HIV/MARV GP infected in human A549 cells assessed as reduction in virus entry measured after 48 hrs by luciferase reporter gene assay. As to conditions: Orthomarburgvirus, A549, 48 h. In kind it is cell-based, Marburgvirus. (In a reporter assay the amount or activity of a reporter protein is the signal.)
Data set [2] can be described thus: Metabolic stability in human liver microsomes assessed as parent compound remaining after 60 mins in presence of NADPH by HPLC analysis. In kind it is ADME, Microsome. The note with it: read-out: Stability. The method in brief:
(§1)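 Stability is reported as % of compound remaining after 60 min incubation in plasma or liver microsomes, relative to t0.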
(Liver microsomes are a subcellular fraction often used to study metabolism.)

A short description of data set [3]: Metabolic stability in human pooled plasma assessed as parent compound remaining at 20 uM after 60 mins by HPLC analysis. Format: ADME, cell-free. The note with it: read-out: Stability. The method in brief: as §1
The test system of data set [4] is A549. Description: Inhibition of pseudotyped HIV/EBOV GP infected in human A549 cells assessed as reduction in virus entry at 12.5 uM measured after 48 hrs by luciferase reporter gene assay relative to control. Format: cell-based. The note with it: Ebolavirus. The method, boiled down: (§2)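 Low-passage A549 cells are infected with HIV-based pseudovirions carrying EBOV or MARV GP and a luciferase reporter, with or without compound at 12.5 μM. […] Toremifene is the positive control.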

For data set [5], the system named is A549. Description: Inhibition of pseudotyped HIV/MARV GP infected in human A549 cells assessed as reduction in virus entry at 12.5 uM measured after 48 hrs by luciferase reporter gene assay relative to control. Format: cell-based. The note with it: Marburgvirus. The method in brief: as §2
Data set [6] concerns Zaire ebolavirus. Description: Antiviral activity against Ebola virus 1976 Mayinga infected in human HeLa cells pretreated for 1 hr followed by virus infection measured after 24 hrs by Hoechst staining-based immunofluorescence assay. In kind it is functional, organism-based.
The target in data set [7] is T1, Cytochrome P450 2C9 (Homo sapiens, UniProt P11712). Description: Inhibition of recombinant human CYP2C9 expressed in baculovirus infected insect cell microsomes using vivid BOMF as substrate preincubated for 10 mins followed by substrate addition and measured after 25 mins in presence of […] by fluorescence assay. In kind it is ADME. The method in brief:
(§3)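 CYP2C9 inhibition IC50 is determined with 30 μM sulfaphenazole as positive inhibitor control, from three replicates; errors are estimated <10%.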

Data set [8] in a line: Metabolic stability in Fischer F344 rat liver microsomes assessed as parent compound remaining after 60 mins in presence of NADPH by HPLC analysis. Format: ADME, Microsome. The note with it: read-out: Stability. The method, boiled down:
as §1

Data set [9] deals with T2, Cytochrome P450 3A4 (Homo sapiens, UniProt P08684). Description: Inhibition of recombinant human CYP3A4 expressed in baculovirus infected insect cell microsomes using vivid DBOMF as substrate preincubated for 10 mins followed by substrate addition and measured after 25 mins in presence of […] by fluorescence assay. Format: ADME. The method, boiled down:
(§4)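 CYP3A4 inhibition IC50 is determined with 10 μM quinidine as positive inhibitor control, from three replicates; errors are estimated <10%.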

The test system of data set [10] is Marburgvirus. Description: Antiviral activity against Marburg virus Lake Victoria, 2005 Angola infected in human HeLa cells pretreated for 1 hr followed by virus infection measured after 24 hrs by Hoechst staining-based immunofluorescence assay. In kind it is functional, organism-based, Lake Victoria marburgvirus. The note with it: Orthomarburgvirus, Angola2005, HeLa.

A short description of data set [11]: Selectivity index, ratio of CC50 for human A549 cells to EC50 for HIV/EBOV-GP infected in human A549 cells. Format: toxicity, cell-based. As to conditions: read-out: Ratio CC50/EC50. The method in brief:
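Ratio CC50/EC50. CC50 is A549 cytotoxicity by CellTiter 96 aqueous nonradioactive cell proliferation assay.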

A short description of data set [12]: Metabolic stability in Sprague-Dawley rat pooled plasma assessed as parent compound remaining at 20 uM after 60 mins by HPLC analysis. In kind it is ADME, cell-free. The note with it: read-out: Stability. The method, boiled down: as §1
Data set [13] is described as follows: Inhibition of pseudotyped HIV/EBOV GP infected in human A549 cells assessed as reduction in virus entry measured after 48 hrs by luciferase reporter gene assay. Format: cell-based, Ebolavirus. As to conditions: Orthoebolavirus, A549, 48 h.
A short description of data set [14]: Selectivity index, ratio of CC50 for human HeLa cells to EC50 for Ebola virus 1976 Mayinga in human HeLa cells. The note with it: read-out: Ratio CC50/EC50. Format: toxicity, cell-based.
In data set [15] the target is T1, Cytochrome P450 2C9. Description: Inhibition of recombinant human CYP2C9 expressed in baculovirus infected insect cell microsomes using fluorescent substrate in presence of NADPH by fluorescence assay. In kind it is ADME. The method, boiled down:
as §3

For data set [16], the target named is T2, Cytochrome P450 3A4. Description: Inhibition of recombinant human CYP3A4 expressed in baculovirus infected insect cell microsomes using fluorescent substrate in presence of NADPH by fluorescence assay. In kind it is ADME. The method, boiled down:
as §4

For data set [17], the system named is Marburgvirus. Description: Antiviral activity against Marburg virus Lake Victoria, 2005 Angola infected in African green monkey Vero cells. Format: functional, organism-based, Lake Victoria marburgvirus. The note with it: Orthomarburgvirus, Angola2005, Vero.
Data set [18] can be described thus: Selectivity index, ratio of CC50 for African green monkey Vero cells to EC50 for Ebola virus 1976 Mayinga infected in African green monkey Vero cells. In kind it is toxicity. As to conditions: read-out: Ratio CC50/EC50.
The subject of data set [19] is Zaire ebolavirus. Description: Antiviral activity against Ebola virus 1976 Mayinga infected in African green monkey Vero cells pretreated for 1 hr followed by virus infection measured after 24 hrs by Hoechst staining-based immunofluorescence assay. Format: functional, organism-based.
The subject of data set [20] is Zaire ebolavirus. Description: Antiviral activity against Ebola virus 1976 Mayinga infected in African green monkey Vero cells. In kind it is functional, organism-based.

T1 sequence (P11712 whole entry): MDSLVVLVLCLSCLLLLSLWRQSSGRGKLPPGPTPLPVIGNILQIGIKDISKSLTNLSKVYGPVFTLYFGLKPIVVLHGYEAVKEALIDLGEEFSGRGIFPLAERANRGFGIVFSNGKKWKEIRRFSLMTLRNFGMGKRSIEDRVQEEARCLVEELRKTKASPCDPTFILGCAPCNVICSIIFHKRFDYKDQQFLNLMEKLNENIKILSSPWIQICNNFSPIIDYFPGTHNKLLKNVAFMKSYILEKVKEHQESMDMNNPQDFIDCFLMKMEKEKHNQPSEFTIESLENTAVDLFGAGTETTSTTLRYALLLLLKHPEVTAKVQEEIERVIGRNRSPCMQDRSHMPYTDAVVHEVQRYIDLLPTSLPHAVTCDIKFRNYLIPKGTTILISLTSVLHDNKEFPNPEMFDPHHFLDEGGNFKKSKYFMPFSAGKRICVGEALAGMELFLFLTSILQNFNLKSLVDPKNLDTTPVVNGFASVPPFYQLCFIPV
T2 sequence (P08684 whole entry): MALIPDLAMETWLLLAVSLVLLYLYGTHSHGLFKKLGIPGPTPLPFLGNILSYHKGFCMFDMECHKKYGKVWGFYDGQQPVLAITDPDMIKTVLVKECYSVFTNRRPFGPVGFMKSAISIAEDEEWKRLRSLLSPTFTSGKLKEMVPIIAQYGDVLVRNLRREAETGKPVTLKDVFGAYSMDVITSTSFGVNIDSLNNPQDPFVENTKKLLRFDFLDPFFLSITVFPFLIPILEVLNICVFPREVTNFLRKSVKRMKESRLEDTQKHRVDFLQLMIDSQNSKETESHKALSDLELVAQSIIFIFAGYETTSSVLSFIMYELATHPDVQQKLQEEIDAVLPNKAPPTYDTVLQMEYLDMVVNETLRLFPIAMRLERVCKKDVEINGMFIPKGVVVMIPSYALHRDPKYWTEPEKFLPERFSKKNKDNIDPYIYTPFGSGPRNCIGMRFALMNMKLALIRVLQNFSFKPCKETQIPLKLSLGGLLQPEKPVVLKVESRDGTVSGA

What is called EC50 is the concentration that produces a half-maximal response. The inhibition is the percentage by which the read-out fell short of the control. A word on the IC50: it is the concentration that gives 50% inhibition. For `O=C(Nc1ccc(C23CC4CC(CC(C4)C2)C3)cc1)c1ccc(CN2CCCCC2)cc1`, the EC50 in data set [1] came out at 0.38 µM; with Zaire ebolavirus [6], 0.11 µM; in the data set with Marburgvirus [10], 1.23 µM; in [13] it was 0.035 µM. The remaining at 1 h in data set [2] worked out at 75%; in data set [8], 71%. Further, the remaining at 1 h, 20 µM in data set [3] amounted to 100%; in [12], 96%. Further, the figures for the inhibition with A549 [4] and in the data set with A549 [5] were 99.4% and 99%, respectively. In addition, the IC50 on Cytochrome P450 2C9 [7] and at Cytochrome P450 3A4 [9] was above 100 µM in each case. In addition, the selectivity ratio was 231 in data set [11] and 202 in data set [14].
Take `CC(C)(C)c1ccc(NC(=O)c2ccc(CN3CCCCC3)cc2)c(C(C)(C)C)c1`: the EC50 in data set [1] came to 2.34 µM; in the data set with Zaire ebolavirus [6], 0.59 µM; in the data set on Marburgvirus [10] it was 2 µM; in data set [13], 0.48 µM. For the same compound, the remaining at 1 h in data set [2] came out at 17%; in data set [8], 99%. Besides, the remaining at 1 h, 20 µM in data set [3] is 85%; in data set [12], 82%. Moreover, the inhibition stood at 99.5% in the data set on A549 [4] and 85% in the data set on A549 [5]. Also, the IC50 on Cytochrome P450 2C9 [7] is 18.6 µM; at Cytochrome P450 3A4 [9] it was above 100 µM. For the same compound, the selectivity ratio amounted to 76 in data set [11] and 227 in data set [14].
In the case of `CC(c1ccc(C(=O)N2CCc3cc(C(C)(C)C)ccc32)cc1)N1CCCCC1` (stereo unspecified), the results for the EC50 (in [1]; with Marburgvirus [10]; in data set [13]) were 3.09 µM, 3.38 µM and 2.05 µM, respectively. The remaining at 1 h was found to be 46% in data set [2] and 27% in [8]. For the same compound, the remaining at 1 h, 20 µM in [3] came to 94%; in data set [12], 62%. In addition, the inhibition with A549 [4] turned out to be 99.8%; with A549 [5] it was 98.1%. Also, the figures for the IC50 on Cytochrome P450 2C9 [7] and on Cytochrome P450 3A4 [9] were 7.94 µM and 24 µM, respectively. Further, the figures for the selectivity ratio in data set [11] and in data set [14] were 9 and 19, respectively.
Turning to `O=C(Nc1ccc(SC(F)(F)F)c(Cl)c1)c1ccc(CN2CCCCC2)cc1`, the EC50 in [1] amounted to 1.61 µM; with Zaire ebolavirus [6], 1.12 µM; with Marburgvirus [10] it was 2.4 µM; in data set [13] it was 1.27 µM. For the same compound, the remaining at 1 h was determined as 90% in data set [2] and 94% in data set [8]. Besides, the remaining at 1 h, 20 µM was 100% in [3] and 88% in [12]. The inhibition in the data set on A549 [4] is 99.9%; in the data set with A549 [5], 99.8%. Further, the IC50 on Cytochrome P450 2C9 [7] was 4.49 µM; on Cytochrome P450 3A4 [9], 15.1 µM. Moreover, the selectivity ratio came out at 5 in data set [11] and 14 in data set [14].
For `CC1CCN(c2ccc(NC(=O)c3ccc(CN4CCOCC4)cc3)cc2C(F)(F)F)CC1`, the EC50 in data set [1] stood at 0.18 µM; with Zaire ebolavirus [6], 0.31 µM; in the data set with Marburgvirus [10], 0.82 µM; in data set [13], 0.012 µM. Further, the remaining at 1 h is 64% in data set [2] and 75% in [8]. For the same compound, the remaining at 1 h, 20 µM in [3] was determined as 100%; in data set [12] it was 89%. Further, the results for the inhibition in the data set with A549 [4] and with A549 [5] were 99.3% and 92.3%, respectively. In addition, the IC50 at Cytochrome P450 2C9 [15] was 4.98 µM; at Cytochrome P450 3A4 [16] it was above 100 µM. The figures for the selectivity ratio in [11] and in data set [14] were 2090 and 58, respectively.
As for `O=C(Nc1ccc(C23CC4CC(CC(C4)C2)C3)cc1)c1ccc(CN2CCOCC2)cc1`, the EC50 in [1] came out at 2.79 µM; in the data set with Zaire ebolavirus [6] it was 0.83 µM; in the data set with Marburgvirus [10] it was 0.52 µM; in data set [13], 0.018 µM. Further, the remaining at 1 h in data set [2] turned out to be 34%; in [8], 57%. The remaining at 1 h, 20 µM in [3] and in data set [12] was 86% in each case. In addition, the inhibition amounted to 99% in the data set on A549 [4] and 72.5% in the data set with A549 [5]. Moreover, the IC50 is 3.14 µM on Cytochrome P450 2C9 [15] and above 100 µM on Cytochrome P450 3A4 [16]. The selectivity ratio in [11] was 5440; in data set [14] it was 134.
Take `CC(c1ccc(C(=O)Nc2ccc(C3CCCCC3)cc2)cc1)N1CCCCC1` (stereo unspecified): the EC50 in [1] came out at 0.85 µM; in the data set with Zaire ebolavirus [6], 1.8 µM; with Marburgvirus [10] it was 5.56 µM; in [13], 0.33 µM. The remaining at 1 h in [2] stood at 31%; in data set [8] it was 24%. In addition, the remaining at 1 h, 20 µM in data set [3] is 88%; in [12] it was 82%. The results for the inhibition with A549 [4] and in the data set with A549 [5] were 99.3% and 88.9%, respectively. The selectivity ratio amounted to 390 in data set [11] and 54 in [14].
Regarding `CC(c1ccc(C(=O)N2CC(C(C)(C)C)c3ccccc32)cc1)N1CCCCC1` (stereo unspecified), the EC50 in [1] worked out at 3.18 µM; in the data set with Zaire ebolavirus [6], 0.87 µM; in the data set on Marburgvirus [10], 6.32 µM; in data set [13], 0.16 µM. Besides, the remaining at 1 h in [2] was determined as 2%; in data set [8], 0%. Besides, the remaining at 1 h, 20 µM in [3] is 88%; in [12] it was 2%. For the same compound, the inhibition was 99.9% in the data set on A549 [4] and 92.8% with A549 [5]. For the same compound, the values for the selectivity ratio in data set [11] and in data set [14] were 224 and 137, respectively.
Consider `COC(=O)c1ccc(NC(=O)c2ccc(CN3CCCCC3)cc2)cc1`, for which the EC50 in [1] was 0.53 µM; in the data set with Marburgvirus [17], below 10 µM; with Zaire ebolavirus [6], above 25 µM; with Zaire ebolavirus [19], 2.83 µM; in data set [13], 9.86 µM; in the data set with Zaire ebolavirus [20], below 10 µM. For the same compound, the remaining at 1 h in [2] was found to be 54%; in [8], 0%. For the same compound, the remaining at 1 h, 20 µM was found to be 63% in data set [3] and 78% in data set [12]. The selectivity ratio in data set [18] was 35; in data set [11], 15. Further, the values for the inhibition in the data set on A549 [4] and in the data set with A549 [5] were 74% and 90.7%, respectively.
